Only some compounds are listed: those with a hit (about 2.4% of all), similar ones and a draw of the others.
Rtt109 Vps75: inhibitors of Candida albicans Rtt109/Vps75 histone acetyltransferase; purified Rtt109/Vps75, ThioGlo CoA-SH fluorescence, 4 h; inhibition, % at 34.9 µM; actives 0.16% (n = 330,000); AID 540336;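 active = inhibition of at least 50% in every replicate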
HIV Env fusion: inhibitors of HIV Env-mediated cell fusion; HeLa-JRFL Env/CEM21 cell fusion, luciferase; inhibition, % at 12.3 µM; actives 1.1% (n = 360,000);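 active = mean replicate inhibition score of at least 50 and every replicate individually at or above 50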;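 also: 0% = plate neutral controls and 100% = maraviroc near 300 nM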
INS-1E GSIS act: primary screen for activators of insulin secretion dependent on glucose, INS-1E cells, GLuc reporter luminescence; INS-1E GLuc reporter insulin secretion, 2-3 h; activation, % at 16.6 µM; actives 0.61% (n = 370,000);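 active = lowest replicate activation of at least 40%, so every replicate reaches that level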;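 also: 0% = median of neutral control wells and 100% = median of IBMX positive control wells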
miR122 inh: miR-122 inhibition in Huh7 cells | Huh7 miR-122 Renilla luciferase sensor, 48 h; neutral wells = 0, positive control = 100 | activation (reporter increase), % at 12.5 µM | actives 0.3% (n = 340,000);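 active = mean replicate activation score at least 90 and every replicate individually at or above 90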;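 also: higher luciferase means less miR-122 activity so hits act as miR-122 inhibitors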
dFosB act-1: activators of mouse delta FosB homodimer; purified delta FosB, TAMRA-CDK5 oligo fluorescence polarization; percent of positive-control signal above neutral wells; activation, % at 25 µM; P13346; actives 0.99% (n = 340,000);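 active = mean activation above about 17%, with every replicate also reaching it, limit read from the data, passing the limit was not always enough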
Target sequence (P13346 whole entry, looked up): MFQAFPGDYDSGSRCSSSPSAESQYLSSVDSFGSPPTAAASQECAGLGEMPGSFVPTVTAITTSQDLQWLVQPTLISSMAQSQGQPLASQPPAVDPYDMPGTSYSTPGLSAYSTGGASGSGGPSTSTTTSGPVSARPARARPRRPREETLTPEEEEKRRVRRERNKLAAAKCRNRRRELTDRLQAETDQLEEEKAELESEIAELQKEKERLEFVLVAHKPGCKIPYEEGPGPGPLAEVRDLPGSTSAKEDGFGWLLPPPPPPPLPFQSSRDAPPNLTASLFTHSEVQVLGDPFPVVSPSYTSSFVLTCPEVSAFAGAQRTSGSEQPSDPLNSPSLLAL
Cneo AK release: causes C. neoformans cell lysis | adenylate kinase release luminescence, 4 h; normalised: neutral wells 0, clomiphene wells 100 | lysis activity, % at 15 µM | actives 0.2% (n = 360,000);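 active = mean lysis activity across replicates of at least 80%, whatever share of replicates individually reach that level; inactive = mean lysis activity below 80%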
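Assay system: Cryptococcus neoformans yeast cells / Dosing: single-point compound dose / Timing: 4 h at 37 °C static, read 1 h later / Measured by: luminescence of released adenylate kinase using an AK detection reagent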
dFosB act-2: delta FosB (mouse) homodimer activation. shares compounds with dFosB act-1. purified delta FosB, TAMRA-CDK5 oligo fluorescence polarization; normalised: neutral wells 0, positive control 100. activation, % at 24.9 µM. 2,400 tested, under 10 active. AID 588690;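 active = highest replicate activation at or above 34% and every replicate reaching that threshold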;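 also: higher polarization means more probe DNA bound by delta FosB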
Active calls of the source: *; ? = inconclusive; . = not tested or not shown; [ ] = remark or other dose.

SMILES	Rtt109 Vps75	HIV Env fusion	INS-1E GSIS act	miR122 inh	dFosB act-1	Cneo AK release	dFosB act-2
COc1ccc(C(CCN2CCN(c3ccccc3)CC2)c2c(OC)cc(OC)c3c(-c4ccccc4)cc(=O)oc23)cc1 (configuration not stated)	-8.5	3.0	0.8	1.7	19.6*	1.1	2.2
Cc1ccc(-c2cc(C(=O)Nc3cccnc3)[nH]n2)c(O)c1C	-11.9	-117.0	0.4	.	25.0*	.	3.4
COc1ccc(CNS(=O)(=O)c2ccc(S(=O)(=O)N3CCCCC3)cc2)cc1	-16.2	?	.	0.4	41.1*	-2.2	0.7
CC(C)CC#Cc1ccc2c(c1)O[C@@H](CN(C)C(=O)Cc1ccccc1)[C@@H](C)CN([C@H](C)CO)S2(=O)=O	.	30.7[16.7 µM]	-15.9	-5.0[16.7 µM]	.	1.3	.
CCCN1C[C@@H](C)[C@@H](OC)CN(C)C(=O)c2cc(NC(=O)Nc3c(C)noc3C)ccc2OC[C@@H]1C	.	.	6.2	.	.	-9.6	.
COc1ccc(C(C)C)cc1S(=O)(=O)NCc1ccccn1	2.2	10.1	.	27.9	-0.6	-3.7	.
CCN1CCN(CCNC(=O)c2ccc(/C=C3\Sc4ccccc4N(Cc4ccccc4F)C3=O)cc2)CC1	39.9	5.7	135.5	.	-38.8	.	.
Cc1cc2nc(-c3ccc(SCC(=O)Nc4ccc5c(c4)OCCO5)nc3)[nH]c2cc1C	9.1	.	6.3	-0.8	31.6*	-2.5	2.6
CCCn1c(O)c(N=NC(=O)CNC(=O)c2cccnc2)c2ccccc21	5.6	7.7	10.1	4.8	0.3	0.5	.
Cc1ccc(C)c(NC(=S)NC(NC(=O)Cc2cccc3ccccc23)C(Cl)(Cl)Cl)c1 (configuration not stated)	-7.8	.	.	.	27.6*	-0.2	3.1
Cc1ccc(-c2cc(C(=O)NCc3ccc4c(c3)OCO4)[nH]n2)c(O)c1C	-2.0	-205.9	.	15.6	20.6*	-1.6	-1.9
CC(C)(C)c1cc(C(=O)N/N=C/c2cc3c(cc2Br)OCO3)n[nH]1	-2.3	-5.5	-14.2	2.4	27.3*	.	3.6
Cc1occc1C(=O)N/N=C/c1ccc(OCc2ccccc2)cc1	-9.7	-26.8	-24.6	.	30.5*	.	3.5
O=C(C1CCCC1)N1CC2(C1)[C@@H](c1ccccc1)[C@@H](CO)N2C(=O)NC1CCCC1	.	.	-19.9	.	.	.	.
COc1cc(NC(=O)C2Cc3ccccc3CN2S(C)(=O)=O)cc(OC)c1 (configuration not stated)	7.9	8.9	16.7	-2.0	23.2*	-0.7	-0.1
COc1cc(C(=O)N/N=C/c2ccc(OC(=O)c3ccccc3Cl)c(OC)c2)ccc1O	5.8	.	.	.	24.6*	-1.8	2.0
CCCNC(=O)C[C@H]1CC[C@H]2[C@H](COc3ccc(NC(=O)CCC)cc3C(=O)N2C)O1	.	-11.7[16.7 µM]	7.8	13.4[16.7 µM]	.	-0.1	.
COc1ccccc1CNC(=O)COc1cccc(-n2cnnn2)c1	-3.5	.	4.8	.	-1.5	.	.
NC1=NC(c2ccc(F)cc2)n2c(nc3ccccc32)N1 (configuration not stated)	9.9	24.4	.	-6.5	1.9	-0.7	.
Cc1cccc(OCC(=O)Nc2nc3ccc([N+](=O)[O-])cc3s2)c1C	2.1	24.7	-13.1	-1.7	-4.6	-1.1	.
CN(CC(=O)Nc1ccc(Cl)c(C(F)(F)F)c1)C(=O)/C=C/c1cccs1	-6.7	.	-46.3	-8.1	28.5*	-0.5	0.0
COc1ccc(CCNS(=O)(=O)c2ccc(C3CNC(=O)C3)cc2)cc1OC (configuration not stated)	-7.2	.	9.2	-2.4	-1.5	-1.6	.
C#CCn1c(=NC(=O)c2ccc(S(=O)(=O)N3CCc4ccccc4C3)cc2)sc2cc(S(N)(=O)=O)ccc21	2.6	.	.	18.6	51.3*	-0.5	2.6
S=C1Nc2ccccc2Sc2ccc(Cl)cc21	-6.8	.	5.4	3.2	33.6*	2.3	2.7

Source: PubChem (Broad Institute)
